Compounds with a hit are over-represented: about 1.6% of the library has one in this group of screens.
PvdQ acylase – P. aeruginosa PvdQ acylase inhibitors, primary screen, biochemical, fluorescence, plate reader and imaging, single point; PvdQ acylase [Pseudomonas aeruginosa LESB58]; purified PvdQ acylase; inhibition, % at 10 µM; hit rate 0.063% among 340,000; in the data active = inhibition above about 30%, passing the limit was not always enough; inconclusive = no clear call, values can overlap the other calls;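 note: 0% = vehicle neutral wells and 100% = reference inhibitor wells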
RAD54 branch – inhibitors of human RAD54 branch migration, primary screen, biochemical, fluorescence, single point; RAD54 Holliday junction branch migration, FAM/BHQ fluorescence; AID 602329, 2012; DNA repair and recombination protein RAD54-like (Homo sapiens), Q92698; hit rate 0.14% among 360,000; inhibition, % at 10.4 µM;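 active = mean normalized replicate activity at least 40 and at least half of replicates scoring 40 or more; inconclusive = only one of the two criteria met; inactive = mean below 40 and under half of replicates reaching 40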;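 note: 0% = median of neutral control wells and 100% = median of positive control wells; inhibitors cause a drop in the FAM fluorescence signal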
SR-BI DiI-HDL act – activators of SR-BI mediated DiI-HDL uptake, primary screen, ldlA[mSR-BI] CHO cells, DiI fluorescence; 3 h; 100 = double the neutral-control signal; activation, % at 12.5 µM; hit rate 0.096% among 320,000; AID 504775, 2011;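 active = mean replicate activation of at least 60% and every replicate at or above 60%; inconclusive = mean or all-replicate condition met, but not both; inactive = mean below 60% and not all replicates reaching 60%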;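 note: 0% = median plate neutral-control signal and 100% = twice that signal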
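Test system: SR-BI-overexpressing, LDLR-lacking CHO cells. Measured by: DiI fluorescence, bottom read. Medium: Ham's F12 with 0.5% BSA, HEPES 25 mM, pH 7.4. Timing: 3 h uptake period with compound, 37 °C.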
SR-BI HDL uptake – inhibitors of SR-BI mediated HDL lipid uptake, primary screen, ldlA[mSR-BI] cells, fluorescence, single point | hit rate 0.96% among 320,000 | inhibition, % at 12.5 µM | AID 488896, 2010 | Scavenger receptor class B member 1 (Mus musculus), Q61009 | ldlA[mSR-BI] CHO cells, DiI-HDL uptake fluorescence, 3 h;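 active = mean replicate inhibition of at least 70% and a set share of replicates each scoring 70 or more; inconclusive = meets just one of the two criteria; inactive = fails both criteria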;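 note: 0% = median of neutral control wells and 100% = median of positive control wells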
Target sequence (Q61009 whole entry, looked up): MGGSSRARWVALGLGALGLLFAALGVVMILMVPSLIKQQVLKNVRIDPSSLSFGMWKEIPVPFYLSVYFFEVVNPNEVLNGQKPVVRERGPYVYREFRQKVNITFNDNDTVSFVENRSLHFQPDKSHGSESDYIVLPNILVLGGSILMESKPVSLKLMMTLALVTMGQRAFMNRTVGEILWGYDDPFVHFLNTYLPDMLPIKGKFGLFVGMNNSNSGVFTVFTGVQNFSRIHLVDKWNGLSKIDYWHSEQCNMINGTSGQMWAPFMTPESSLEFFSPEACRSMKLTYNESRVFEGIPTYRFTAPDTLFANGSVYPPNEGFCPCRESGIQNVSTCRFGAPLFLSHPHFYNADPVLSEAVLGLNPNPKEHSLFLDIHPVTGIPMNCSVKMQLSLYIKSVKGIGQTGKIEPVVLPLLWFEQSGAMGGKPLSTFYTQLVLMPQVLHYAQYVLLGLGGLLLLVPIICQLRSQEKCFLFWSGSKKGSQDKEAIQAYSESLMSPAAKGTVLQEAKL
dFosB act-1 – activators of delta FosB homodimer, primary screen, biochemical, fluorescence polarization, TAMRA-CDK5 oligo, single point; purified delta FosB; percent of positive-control signal above neutral wells; activation, % at 25 µM; hit rate 0.99% among 340,000; AID 493131, 2011;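 active = mean activation above about 17%, with every replicate also reaching it, limit read from the data, passing the limit was not always enough; inconclusive = only one of the two conditions met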
S100A4 inh HTS – inhibitors of S100A4-myosin IIA peptide binding, primary screen, biochemical, fluorescence polarization, TAMRA-MyoIIA peptide. Protein S100-A4 (Homo sapiens), P26447. inhibition, % at 10.7 µM. hit rate 0.14% among 360,000. AID 652163, 2013;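 active = mean inhibition of at least 70% across replicates, with every replicate also reaching that level; inconclusive = mean inhibition reaches 70% but some replicates fall short; inactive = mean inhibition below 70%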
Target sequence (P26447 whole entry, looked up): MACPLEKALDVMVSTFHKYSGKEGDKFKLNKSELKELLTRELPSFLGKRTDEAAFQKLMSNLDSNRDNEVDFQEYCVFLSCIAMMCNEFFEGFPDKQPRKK
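Test system: S100A4 monomer protein; Medium: HEPES pH 7.2 with CaCl2, KCl, NaCl, DTT, Triton; Probe or stimulus: TAMRA-labelled myosin IIA heavy-chain peptide probe, 5 nM; Doses: one dose per compound; Times: polarization read 5 min after assay mix addition, stable 5–60 min; Benchmarks: neutral control DMSO, positive control TFP.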
dFosB act-2 – activators of mouse delta FosB DNA binding, confirmation, biochemical, fluorescence polarization, TAMRA-CDK5 oligo, cherry-picked samples; purified delta FosB; normalised: neutral wells 0, positive control 100; activation, % at 24.9 µM; shares compounds with dFosB act-1; 2,400 tested, under 10 active; AID 588690, 2011;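 active = highest replicate activation at or above 34% and every replicate reaching that threshold; inconclusive = meets only one of the two criteria; inactive = meets neither criterion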;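 note: higher polarization means more probe DNA bound by delta FosB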
DNA binding – DNA binding of candidate compounds, dose response, artefact control for RAD54 inhibitor project, biochemical, fluorescence polarization, cherry-pick | shares compounds with RAD54 branch | Acridine orange-DNA displacement, 20 min | AC50, µM (titrated, usually from 35 µM), inactives show at the highest dose activity change, negative = DNA binding | hit rate 8% among 460;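 active = signal drop giving an AC50 within twice the top valid tested concentration of each sample, actives reach about 35 µM in these data; inactive = activity opposite to expected, plus the rest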;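 note: polarization loss reports compound binding to salmon sperm DNA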
* hit, by the source's call; u = inconclusive; x = no result given.

SMILES	PvdQ acylase	RAD54 branch	SR-BI DiI-HDL act	SR-BI HDL uptake	dFosB act-1	S100A4 inh HTS	dFosB act-2	DNA binding
CN(C)CCCNc1ncnc2sc(-c3ccccc3)cc12	-10	64*	x	x	27*	2	1	-18%
Cc1cc(C)c2nc3sc(=Cc4ccc(-c5ccccc5C(=O)O)o4)c(=O)n3c2c1	x	-9	x	x	x	-3	x	x
COc1cccc2sc3cc(NCc4ccc5c(c4)OCO5)ccc3c(=O)c12	-2	12	-22	22	2	3	x	x
Nc1cc2c3c(cccc3c1)C(=O)N(CCN1CCCC1)C2=O	-6	90*	8	-8	57*	-7	-2	28µM*
Cc1ccc(NC(=O)c2cc(F)c(F)cc2Cl)nc1	-5	-6	22	-22	1	3	x	x
Cc1c(-c2cc(Br)ccc2O)nc2cc3c(cc2c1C)OCO3	-6	u	-4	4	24*	2	5	-23%
CN(C)CCN(C(=O)c1ccco1)c1nc2cc3c(cc2s1)OCCO3	-12	64*	1	-1	30*	-13	-4	2%
COc1ccc(CCn2c(=N)c(C(=O)NCCN3CCOCC3)cc3c(=O)n4cccc(C)c4nc32)cc1OC	-9	77*	x	8	22*	-1	0	-4%
CN(C)CCCNc1nc2cc(-c3ccc(C(=O)N4CCN(C)CC4)cc3)sc2c(=O)n1C	x	u	x	x	x	4	x	-16%
CCN(CC)Cc1cc2[nH]c3c4ccc(Cl)cc4ncc3c2cc1OC	-20	101*	x	x	24*	-5	6	6%
CN(C)CC(=O)N1CC2(C1)[C@H](c1ccccc1)[C@@H](CO)N2S(C)(=O)=O	x	x	x	x	x	-2	x	x
Cc1ccc2nc3c(c(N)c2c1)CCN3C	-8	61*	6	-6	18*	0	0	-10%
OCCNc1nc(Nc2ccc(O)cc2)nc2ccccc12	-10	52*	x	x	19*	-4	3	8%
Cc1ccccc1CN(C)C[C@H]1OCc2cn(nn2)CCCC(=O)N([C@H](C)CO)C[C@H]1C	x	4	x	x	x	17	x	x
CN(C)CCN(C(=O)CN1C(=O)c2ccccc2C1=O)c1nc2cc3c(cc2s1)OCO3	-2	60*	-11	11	38*	-2	4	-9%
Cc1cccn2c(=O)c3cc(C(=O)NCCc4ccccc4)c(=N)n(CCCn4ccnc4)c3nc12	-19	52*	14	-14	22*	x	1	-4%
CCN(CC)CCNC(=S)Nc1ccc2nc(N3CCN(C)CC3)cc(C)c2c1	-15	85*	x	x	24*	4	0	-14%
Clc1ccc2[nH]c3c(NCCCN4CCOCC4)ncnc3c2c1	4	u	2	-2	22*	x	0	-1%
Cc1cc(Nc2ccc3c(c2)OCCO3)c2cccc(C)c2n1	-11	65*	21	-21	31*	x	6	9%
O=C(COc1ccc(C(=O)c2ccccc2)cc1)NC1CCCCCC1	-6	x	26	-26	-6	x	x	x
COc1cc(NC(=O)CNC(=O)Cn2ccc3ccccc3c2=O)cc(OC)c1OC	-16	1	x	x	1	9	x	x
COc1cccc(NC(=O)c2ccncc2)c1	-12	-6	-18	18	0	x	x	x
CCOc1ccc(CCNC(=O)c2nnn(CC(=O)Nc3ccc(OC)cc3)c2N)cc1OCC	-8	-3	-41	41	7	-5	x	x
CCN(CC)CCCNC(=O)c1ccc2c3n(nc2c1)-c1ccc(Cl)cc1CO3	-12	52*	12	-12	34*	3	-3	-4%
COCC(=O)Nc1ccc2c(c1)C(=O)N(C)[C@H]1CC[C@@H](CC(=O)NCC3CC3)O[C@H]1CO2	x	-14	x	x	x	0	x	x
SMILES	PvdQ acylase	RAD54 branch	SR-BI DiI-HDL act	SR-BI HDL uptake	dFosB act-1	S100A4 inh HTS	dFosB act-2	DNA binding
C[C@H]1CN([C@@H](C)CO)C(=O)c2cccc(NC(=O)c3nc4ccccc4s3)c2O[C@H]1CN(C)Cc1ccc(Oc2ccccc2)cc1	x	1	x	x	x	3	x	x
Cc1nonc1NC(=O)c1oc2ccc(F)cc2c1C	-8	1	5	-5	29*	-4	2	x
Nc1c(C(=O)NCCN2CCOCC2)c2nc3ccccc3nc2n1-c1ccccc1	-16	52*	8	-8	2	x	x	1%
CCOc1ccc2nc(C)cc(Nc3ccc4c(c3)OCCO4)c2c1	9	58*	-14	14	44*	x	4	-11%
CCCN(CCC)CCCNC(=S)Nc1ccc2nc(N3CCCC3)cc(C)c2c1	-4	99*	-1	1	36*	1	u	-1%
NC(=O)CN1CCN(CCN2C(=O)c3cccc4cccc(c34)C2=O)CC1	-3	58*	1	-1	24*	-8	-9	-2%
COc1cccc(S(=O)(=O)N(C)C[C@@H]2Oc3ncc(/C=C/c4ccccc4)cc3C(=O)N([C@H](C)CO)C[C@@H]2C)c1	x	2	x	x	x	-8	x	x
CN(C)C(=O)[C@@H]1[C@@H](CO)[C@@H]2Cn3c(cccc3=O)[C@@H]2N1CC1CCCC1	x	6	x	x	x	x	x	x
CCC(=O)Nc1ccc2c(c1)OC[C@@H](C)N(C(=O)C1CCC1)C[C@H](C)[C@@H](OC)CN(C)C2=O	x	0	x	x	x	-6	x	x
OCCN1CCN(c2nc(-c3ccccc3O)nc3ccccc23)CC1	18	73*	1	-1	24*	-6	6	5%
CCOC(=O)Nc1cc(C(=O)OCC)c(C)nc1C	-13	x	10	-10	-7	x	x	x
Cc1ccc(NC(=O)CCc2c(C)nn(-c3ccc(N4CCCCC4)nn3)c2C)cc1F	12	3	-53	53	-12	3	x	x
Cc1ccc2[nH]c3c(NCCN4CCOCC4)ncnc3c2c1	-3	14	-6	6	4	x	x	x
COc1ccc2cc3cc(C(=O)NCCN4CCN(Cc5ccccc5)CC4)oc3nc2c1	-19	11	-37	37	-32	x	x	x
